Experimental data pooled from the literature.
Protocols differ between the studies behind these lines.
Target: Vascular endothelial growth factor receptor 1 (FLT1, Homo sapiens, UniProt P17948)

For `COc1cc(Cl)c(C(=O)N[C@@H](CN[C@H]2CC[C@@H](N)CC2)Cc2ccc(C#N)cc2)cc1-c1ccc(CN[C@H](C)c2ccc(C)cc2)o1`, the remaining activity was 102% (enzyme activity; inhibitor; 1 µM).
For `CO[C@@H](C)c1c(Nc2ccc([C@@H](N(C)C(=O)C3CCS(=O)(=O)CC3)C(F)(F)F)cc2)cnc2cc(Cl)nn12`, the remaining binding was 85% (cell-free assay; competition with immobilised ligand; 1 µM).
For `CNC(=O)c1cc(Oc2ccc(NC(=O)Nc3ccc(Cl)c(C(F)(F)F)c3)cc2)ccn1`, the remaining signal was 50.5% (cell-free assay; 0.5 µM).
The remaining binding of `O=C(N[C@H]1CCCCC/C=C\C2C[C@@]2(C(=O)O)NC(=O)[C@@H]2C[C@@H](Oc3ccncc3)CN2C1=O)OC1CCCC1` (some centres unmarked) is reported as 100% (cell-free assay; competition with immobilised ligand; 1 µM).
With `Cc1sc(C(=O)NC2COC2)cc1-n1cc(NC(=O)Nc2c(F)cccc2Cl)cn1` the remaining activity was 84.1% (enzyme activity; inhibitor; 10 µM).
The activity vs control of `Cc1cc(NC(=O)c2cccc3cc(-c4cccc5[nH]nc(N)c45)ccc23)ccc1F` is reported as 2% (enzyme activity; inhibitor; 0.1 µM).
`CN(c1ncccc1CNc1nc(Nc2ccc3c(c2)CC(=O)N3)ncc1C(F)(F)F)S(C)(=O)=O` has an inhibition of 80% (enzyme activity; inhibitor; 1 µM).
For `CCOc1cc(-c2nncn2C)ccc1Nc1ncc2cc(C)nc(NCC(C)(C)C)c2n1`, the inhibition was less than 15% (enzyme activity; inhibitor; FRET; 1 µM).
With `O=S(=O)(NC1CCC(c2cc(F)ccc2F)(S(=O)(=O)c2ccc(Cl)cc2)CC1)C(F)(F)F` (centres unmarked) the remaining binding was 86% (cell-free assay; competition with immobilised ligand; 1 µM).
For `Nc1ncnc2occ(-c3ccc(NC(=O)Nc4cc(C(F)(F)F)ccc4F)cc3)c12`, the remaining signal was 0.55% (cell-free assay; 20 µM).
With `CC(C)(C)c1nc(-c2cccc(NS(=O)(=O)c3c(F)cccc3F)c2F)c(-c2ccnc(N)n2)s1` the remaining activity was 84% (enzyme activity; inhibitor; radiometric; 1 µM).
The inhibition of `CNC(=O)c1cc2c(Oc3ccc(NC(=O)C4(C(=O)Nc5ccc(F)cc5)CC4)cc3)ccnc2cc1OC` is reported as 106% (enzyme activity; inhibitor; radiometric; 1 µM).
For `N#CCCc1ccc2c(c1)-c1[nH]c3ccc([N+](=O)[O-])cc3c1CC(=O)N2`, the remaining signal was 99.7% (cell-free assay; 0.5 µM).
`CC(C)(O)[C@H]1CC[C@H](Nc2ccc3ncc(-c4cccc(C(F)(F)F)c4)n3n2)CC1` gave a remaining activity of 92.5% (enzyme activity; inhibitor; 1 µM).
For `O=C(O)[C@@H]1[C@@H](Cn2nnc3ccccc3c2=O)CC[C@H]1C(=O)c1ccc(OCCC2CCOCC2)cc1`, the remaining binding was 100% (cell-free assay; competition with immobilised ligand; 1 µM).
For `COc1cc(Nc2cnc(C#N)c(O[C@H](C)CN(C)C)n2)ncc1-c1cnn(C)c1`, the remaining activity was 31% (enzyme activity; inhibitor; radiometric; 10 µM).
With `CC1CCCN1c1nccc(-c2cnn3ncccc23)n1` (centres unmarked) the remaining binding was 100% (binding; 1 µM).
`Cc1ccc(Nc2nccc(N(C)c3ccc4c(C)n(C)nc4c3)n2)cc1S(N)(=O)=O` gave an inhibition of 100% (enzyme activity; inhibitor; 0.3 µM).
With `COc1cc2nccc(Oc3ccc(NC(=O)c4c5n(n(-c6ccc(F)cc6)c4=O)CCCC5)cc3)c2cc1OC` the inhibition was 23% (enzyme activity; inhibitor; 0.1 µM).
For `Nc1nc(Nc2ccccc2)sc1C(=O)c1c(F)cccc1F`, the remaining activity was 17% (enzyme activity; inhibitor; 10 µM).
The inhibition of `CCN(CC)CCNC(=O)c1c(C)[nH]c(/C=C2\C(=O)Nc3ccc(F)cc32)c1C` is reported as 99% (enzyme activity; inhibitor; 0.3 µM).
`CS(=O)(=O)NCC[C@H](NC(=O)c1cncc2c1cnn2-c1ccc(F)cc1)c1ccnc(S(C)(=O)=O)c1` has a remaining binding of 90% (cell-free assay; competition with immobilised ligand; 1 µM).
The inhibition of `COc1cc2ncnc(Nc3ccc(Oc4ccccc4)c(C)c3C)c2cc1OC` is reported as 0% (enzyme activity; inhibitor; 1 µM).
For `COCCOc1nc(-c2ccc(Cl)nc2)nc2c1CN(C(=O)c1ncn3ccccc13)CC2`, the remaining binding was 87% (cell-free assay; competition with immobilised ligand; 0.1 µM).
For `CNCc1ccc(-c2cc(-c3nc(-c4ccc(S(=O)(=O)C(C)C)cc4)cnc3N)on2)cc1`, the inhibition was 50% (enzyme activity; inhibitor; 0.4 µM).
`CSc1cccnc1N1CCN(Cc2nc3ccccc3[nH]2)CC1` gave a remaining binding of 100% (cell-free assay; competition with immobilised ligand; 1 µM).
`CC(C)(C)C(=O)c1sc(NC2CCCCC2)nc1N` has a remaining activity of 82% (enzyme activity; inhibitor; 10 µM).
With `Cc1nccc(COC(=O)N2C[C@@H]3[C@@H](CNC(=O)c4ccc5[nH]nnc5c4)[C@@H]3C2)n1` the remaining binding was 100% (cell-free assay; competition with immobilised ligand; 1 µM).
`O=C1Nc2ccc(Cl)cc2C1=Cc1cc(Cl)c(O)c(Cl)c1` gave a remaining signal of 85% (cell-free assay; 0.5 µM).
